Values after ≈ are worked out from the molar mass of the structure shown.
Legend:
HT-29 = assay: Cytotoxicity against human HT-29 cells after 7 days by MTT assay; format: functional; details: HT-29, 168 h, read-out: LD50 (the source's name)
How it was run: (§1)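 Seven-day in vitro MTT cytotoxicity assay run by a cancer-center cell culture laboratory under standard protocols, using A-549 (human lung carcinoma), MCF-7 (human breast carcinoma), HT-29 (human colon adenocarcinoma), A-498 (human kidney carcinoma) and PC-3 (human prostate) cells. Isolated compounds were tested.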

MIA PaCa-2 = assay: Cytotoxicity against human MIAPaCa2 cells after 7 days by MTT assay; format: functional; details: MIA PaCa-2, 168 h, read-out: LD50 (the source's name)
A549 = assay: Cytotoxicity against human A549 cells after 7 days by MTT assay; format: functional; details: A549, 168 h, read-out: LD50 (the source's name); how it was run: as §1
A498 = assay: Cytotoxicity against human A498 cells after 7 days by MTT assay; format: functional; details: A498, 168 h, read-out: LD50 (the source's name); how it was run: as §1
[1] = (§2) Toxicity in brine shrimp larvae; format: organism-based; details: artemia, in vivo
MCF7 = assay: Cytotoxicity against human MCF7 cells after 7 days by MTT assay; format: functional; details: MCF7, 168 h, read-out: LD50 (the source's name); how it was run: as §1
PC-3 = assay: Cytotoxicity against human PC3 cells after 7 days by MTT assay; format: functional; details: PC-3, 168 h, read-out: LD50 (the source's name); how it was run: as §1
Artemia = assay: as §2; format: organism-based; details: in vivo

| Compound | CC50 (HT-29) | CC50 (MIA PaCa-2) | CC50 (A549) | CC50 (A498) | LC50 [1] | CC50 (MCF7) | CC50 (PC-3) | LC50 (Artemia) |
| --- | --- | --- | --- | --- | --- | --- | --- | --- |
| CCCCCCCCCCCC[C@@H](O)[C@H]1CC[C@H]([C@H](O)CCCC(=O)CCCCCCCCC2=CC(C)(O)OC2=O)O1 (mixture of isomers) | 0.193 µg/mL | 3.12 ng/mL | 1.26 µg/mL | 0.93 µg/mL | 0.375 µg/mL | 0.303 µg/mL | 0.198 µg/mL | – |
| CCCCCCCCCCCC[C@@H](O)[C@H]1CC[C@H]([C@H](O)CCCC(=O)CCCCCC[C@@H](O)CC2=CC(C)(O)OC2=O)O1 (mixture of isomers) [ANNOMOLON B/34-EPI-ANNOMOLON B] | 0.0719 µg/mL | 7.48 ng/mL | 1.37 µg/mL | 0.377 µg/mL | – | 0.047 µg/mL | 0.0553 µg/mL | 7 ×10⁻² ug/ml |
| COc1cccc2c1C(=O)c1c(O)c3c(c(O)c1C2=O)C[C@@](O)(C(=O)CO)C[C@@H]3O[C@H]1C[C@H](N)[C@H](O)[C@H](C)O1 [DOXORUBICIN] | 0.0128 µg/mL (≈ 0.0235 µM) | 2.62 ng/mL (≈ 0.00482 µM) | 0.00113 µg/mL (≈ 0.00208 µM) | 0.00226 µg/mL (≈ 0.00416 µM) | – | 0.0182 µg/mL (≈ 0.0335 µM) | 0.0502 µg/mL (≈ 0.0924 µM) | – |
